Screens (PubChem BioAssay)
CHO parental Ca: counter-screen: ATP calcium response change in parental CHO cells; parental CHO-K1, ATP-induced calcium, Fluo-8 fluorescence; inhibition, % at 5.6 µM; 330,000 tested, 0.63% active;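 active means inhibition above that plate's mean sample inhibition plus 3 SD, cut at about 26% in these data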
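Test system: untransfected parental CHO cell line. Compound: one dose, 5.6 µM nominal. Detection: intracellular calcium via Fluo-8 no-wash fluorescent dye. Measure: % inhibition. Benchmarks: ATP-challenged DMSO wells low, unchallenged DMSO wells high.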
TAAR1 ag: human TAAR1 agonism. Q96RJ0. activation, % at 3 µM. 360,000 tested, 0.99% active. CHO RD-HGA16 TAAR1, Fluo-8 calcium fluorescence; vehicle wells 0%, saturating PEA agonist 100%;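 active means activation above the mean activation of all test compounds in the run plus 3 SD, cut at about 38% in these data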
Target sequence (Q96RJ0 whole entry, looked up): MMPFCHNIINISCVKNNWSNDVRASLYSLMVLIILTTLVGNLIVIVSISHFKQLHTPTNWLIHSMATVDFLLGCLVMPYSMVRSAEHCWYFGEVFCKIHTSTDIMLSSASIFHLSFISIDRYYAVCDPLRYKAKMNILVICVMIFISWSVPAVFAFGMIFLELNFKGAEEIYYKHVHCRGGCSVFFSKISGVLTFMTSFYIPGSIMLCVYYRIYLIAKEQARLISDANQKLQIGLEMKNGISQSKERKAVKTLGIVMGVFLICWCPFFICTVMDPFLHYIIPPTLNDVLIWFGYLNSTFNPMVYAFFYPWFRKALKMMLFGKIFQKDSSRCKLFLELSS
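Assay system – CHO-derived RD-HGA16 cells with stable Gα16 and human TAAR1 · Compound dosing – one-point dosing at 3 µM (nominal) · Incubation – 17-24 h seeding, 75 min 37 °C dye, 30 min RT · Measured by – kinetic Fluo-8 calcium fluorescence · Control set – DMSO vehicle as 0%, PEA at EC100 as 100% · Repeats – single well for each compound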
OX1R antag-1: human HCRTR1 antagonism; AID 434989; CHO/OX1R cells, Fluo-8 calcium fluorescence, orexin A; inhibition, % at 5 µM; O43613; 330,000 tested, 0.43% active;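 active means inhibition above its plate's threshold, mean inhibition of all tested compounds on the plate plus 3 SD, cut at about 37% in these data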
OX1R antag-2: OX1R (human) antagonism; O43613; OX1R-expressing cells, FRET antagonist read-out; inhibition, % at 6.6 µM; 330,000 tested, 1.8% active; in the data active means inhibition mostly above about 38%, no sharp cut-off; inactive means mostly below about 40%
TAAR1 antag: human TAAR1 antagonism; CHO RD-HGA16 TAAR1, Fluo-8 calcium fluorescence, antagonist; inhibition, % at 3 µM; 360,000 tested, 1.5% active;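 active means inhibition above a per-plate cutoff, the mean inhibition of test compounds on that plate plus 3 SD, cut at about 49% in these data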
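Material: RD-HGA16 CHO cells with stable hTAAR1 and Gα16; Dosing: single nominal final test compound concentration of 3 µM; Schedule: seeding 17-24 h prior, 75-min 37 °C, 30-min RT dye loading; Detection: kinetic Fluo-8 calcium fluorescence measurement; Measure: % inhibition from peak post-agonist over basal fluorescence ratio; Benchmarks: vehicle and agonist controls.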
GPR7 antagonist: blocks human GPR7 receptor signaling. P48145. GPR7-expressing cells, fluorescence antagonist assay. inhibition, % at 4.4 µM. 290,000 tested, 1.1% active; in the data active means inhibition above about 16%, passing the limit was not always enough;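 further: cells stimulated with the agonist NPW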
Target sequence (P48145 whole entry, looked up): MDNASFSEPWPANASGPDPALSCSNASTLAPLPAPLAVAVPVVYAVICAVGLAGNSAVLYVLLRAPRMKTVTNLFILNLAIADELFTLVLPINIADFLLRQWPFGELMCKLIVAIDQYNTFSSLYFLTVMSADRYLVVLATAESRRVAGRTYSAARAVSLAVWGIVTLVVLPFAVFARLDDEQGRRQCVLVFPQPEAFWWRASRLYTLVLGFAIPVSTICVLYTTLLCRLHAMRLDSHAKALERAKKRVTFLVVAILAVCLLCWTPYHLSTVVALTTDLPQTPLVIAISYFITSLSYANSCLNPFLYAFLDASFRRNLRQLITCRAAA
GPR7 antag conf: confirmation of human GPR7 antagonists. shares compounds with GPR7 antagonist. GPR7-expressing cells, calcium fluorescence antagonist mode. inhibition, % at 4.4 µM. 2,400 tested, 52% active. AID 1952; in the data active means inhibition above about 24%;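 further: stimulated with the GPR7 agonist NPW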
MCHR1 antagonist: antagonizes human MCHR1, a GPR7 antagonist counter-screen. shares compounds with GPR7 antagonist. MCHR1-expressing cells, fluorescence antagonist assay. inhibition, % at 4.4 µM. 2,400 tested, 62% active. AID 2148; in the data active means inhibition above about 22%
A number is an active result. Compounds with a hit are over-represented: about 4.6% of the library has one in this group of screens.

What do the screens show for `NCC12CC3CC(C1)CC(c1ccc(Br)cc1)(C3)C2`?
CHO parental Ca: inactive; TAAR1 ag: 41.6; OX1R antag-1: inactive; OX1R antag-2: inactive; TAAR1 antag: inactive; GPR7 antagonist: 47.6; GPR7 antag conf: 28.7; MCHR1 antagonist: 32.8

Results for O=C(OCC(=O)N1CCN(c2ccccc2)CC1)c1ccc(O)cc1O ?
CHO parental Ca: inactive; TAAR1 ag: inactive; OX1R antag-1: inactive; OX1R antag-2: inactive; TAAR1 antag: inactive; GPR7 antagonist: 25.8; GPR7 antag conf: inactive; MCHR1 antagonist: inactive

Results for CCCCn1c(N)c(N(CCOC)C(=O)c2ccc(N3CCCC3=O)cc2)c(=O)[nH]c1=O ?
CHO parental Ca: inactive; TAAR1 ag: inactive; OX1R antag-1: inactive; OX1R antag-2: inactive; TAAR1 antag: inactive

What do the screens show for `COC(=O)CCN(C1CCCCC1)S(=O)(=O)c1ccc(S(=O)(=O)NC2CCCCC2)cc1`?
CHO parental Ca: inactive; TAAR1 ag: inactive; OX1R antag-1: inactive; OX1R antag-2: inactive; TAAR1 antag: inactive; GPR7 antagonist: 39.9; GPR7 antag conf: 51.0; MCHR1 antagonist: 32.5

What do the screens show for `CCOc1cc(/C=C2/COc3ccccc3C2=O)ccc1OCC(=O)N(C)C`?
TAAR1 ag: inactive; TAAR1 antag: inactive; GPR7 antagonist: 23.6; GPR7 antag conf: inactive; MCHR1 antagonist: 21.4

How did COc1cc(OC)cc(C2=Cc3ccccc3C(CC(C)=O)N2c2ccc(C#CC3(N)CCCCC3)cc2)c1 (stereo not drawn) do in these assays?
TAAR1 ag: inactive; TAAR1 antag: inactive

How did O=C(Nc1ccc(F)c(S(=O)(=O)N2CCOCC2)c1)C1CCCCC1 do in these assays?
CHO parental Ca: inactive; TAAR1 ag: inactive; OX1R antag-1: inactive; OX1R antag-2: inactive; TAAR1 antag: inactive

Results for Cc1cnc(CNC(=O)c2ccc3oc(Cc4ccc(Cl)cc4)nc3c2)cn1 ?
CHO parental Ca: inactive; TAAR1 ag: inactive; OX1R antag-1: inactive; OX1R antag-2: inactive; TAAR1 antag: inactive; GPR7 antagonist: 22.7; GPR7 antag conf: inactive; MCHR1 antagonist: inactive

What do the screens show for `C=CC[C@H](CC(=O)NCCO)C(=O)N[C@H](COC(=O)[C@H](CC=C)CC(=O)OC(C)(C)C)c1ccccc1`?
CHO parental Ca: inactive; TAAR1 ag: inactive; OX1R antag-1: inactive; OX1R antag-2: inactive; TAAR1 antag: inactive

How did Cc1ccc(C(=O)NCC(=O)OCc2nnc(-c3ccc([N+](=O)[O-])cc3)o2)cc1 do in these assays?
TAAR1 ag: inactive; TAAR1 antag: inactive

How did COC(=O)CNC(=O)/C=C/c1cc(Br)ccc1OC do in these assays?
CHO parental Ca: inactive; TAAR1 ag: inactive; OX1R antag-1: inactive; OX1R antag-2: inactive; TAAR1 antag: inactive; GPR7 antagonist: inactive

What do the screens show for `CCOC(=O)c1[nH]c(CN2CCN(c3ccc(OC)cc3)CC2)c(C(=O)OCC)c1C`?
CHO parental Ca: inactive; TAAR1 ag: 51; OX1R antag-1: inactive; OX1R antag-2: inactive; TAAR1 antag: inactive; GPR7 antagonist: 25; GPR7 antag conf: inactive; MCHR1 antagonist: 39

How did CCC(C)(C(=O)NC1CCCC1)N(Cc1cccs1)C(=O)c1ccc2c(c1)OCO2 (stereo not drawn) do in these assays?
CHO parental Ca: inactive; TAAR1 ag: inactive; OX1R antag-1: inactive; OX1R antag-2: inactive; TAAR1 antag: inactive; GPR7 antagonist: 29; GPR7 antag conf: 29; MCHR1 antagonist: 25

Results for CS(=O)(=O)N(CC(=O)Nc1ccc(F)c(F)c1)c1cccc([N+](=O)[O-])c1 ?
CHO parental Ca: inactive; TAAR1 ag: inactive; OX1R antag-1: inactive; OX1R antag-2: inactive; TAAR1 antag: inactive; GPR7 antagonist: 32; GPR7 antag conf: inactive; MCHR1 antagonist: inactive

Results for O=C(Nc1nnc(-c2cccnc2)o1)c1cccc(Cl)c1 ?
CHO parental Ca: inactive; TAAR1 ag: inactive; OX1R antag-1: inactive; OX1R antag-2: inactive; TAAR1 antag: inactive; GPR7 antagonist: inactive

How did Cn1cnc([N+](=O)[O-])c1S(=O)(=O)Oc1cccc2ccccc12 do in these assays?
TAAR1 ag: inactive; TAAR1 antag: inactive

How did Cc1[nH]c(C)c(S(=O)(=O)N2CCCCC2C)c1C(=O)N1CCCC1 (stereo not drawn) do in these assays?
CHO parental Ca: inactive; TAAR1 ag: inactive; OX1R antag-1: inactive; OX1R antag-2: inactive; TAAR1 antag: inactive; GPR7 antagonist: inactive

What do the screens show for `O=C(Oc1ccc(C(=S)N2CCOCC2)cc1)c1ccccc1`?
CHO parental Ca: inactive; TAAR1 ag: inactive; OX1R antag-1: inactive; OX1R antag-2: inactive; TAAR1 antag: inactive; GPR7 antagonist: 42; GPR7 antag conf: 26; MCHR1 antagonist: inactive

Results for N=c1n(CCO)c2ccccc2n1CCOc1ccc(Cl)cc1Cl ?
CHO parental Ca: inactive; TAAR1 ag: inactive; OX1R antag-1: inactive; OX1R antag-2: inactive; TAAR1 antag: inactive; GPR7 antagonist: 31; GPR7 antag conf: 58; MCHR1 antagonist: 43

How did CCNC(=O)NC(=O)C(C)OC(=O)c1oc2ccc(OC)cc2c1C (stereo not drawn) do in these assays?
CHO parental Ca: inactive; TAAR1 ag: inactive; OX1R antag-1: inactive; OX1R antag-2: inactive; TAAR1 antag: inactive; GPR7 antagonist: 38; GPR7 antag conf: inactive; MCHR1 antagonist: inactive

Results for CN(Cc1c(F)cccc1Cl)C(=O)C1CC(=O)N(CCc2ccccc2)C1 (stereo not drawn) ?
CHO parental Ca: inactive; TAAR1 ag: inactive; OX1R antag-1: inactive; OX1R antag-2: inactive; TAAR1 antag: inactive; GPR7 antagonist: inactive

How did Cc1nc(Cl)c(C(=O)NCc2ccccc2)c(C)c1Cl do in these assays?
CHO parental Ca: inactive; TAAR1 ag: inactive; OX1R antag-1: inactive; OX1R antag-2: inactive; TAAR1 antag: inactive; GPR7 antagonist: inactive

How did CC(=O)Nc1ccc(S(=O)(=O)NCCC(=O)OC(C)C(=O)c2ccc(C)cc2)cc1 (stereo not drawn) do in these assays?
CHO parental Ca: inactive; TAAR1 ag: inactive; OX1R antag-1: inactive; OX1R antag-2: inactive; TAAR1 antag: inactive; GPR7 antagonist: 27.1; GPR7 antag conf: inactive; MCHR1 antagonist: 45.5

What do the screens show for `O=S(=O)(NCCc1cn2ccccc2n1)c1ccc2c(c1)OCCO2`?
CHO parental Ca: inactive; TAAR1 ag: inactive; OX1R antag-1: inactive; OX1R antag-2: inactive; TAAR1 antag: inactive; GPR7 antagonist: inactive
